Shown are actives, neighbours in structure and some others; about 2.3% of the full set was active somewhere.
TRPC4 agonist = activators of mouse TRPC4 channel, primary screen, Fluo4 calcium, HEK293 TRPC4beta/mu-opioid cells | B-score at 10 µM | Short transient receptor potential channel 4 (Mus musculus), Q9QUQ5 | Fluo4 calcium fluorescence; stronger effect = higher value | hit rate 0.49% among 310,000;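 active = B-score above 5 SD of library B-scores, and initial fluorescence ratio not above library mean plus 5 SD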;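 note: positive B-score marks a calcium rise read as TRPC4 activation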
Target sequence (Q9QUQ5 whole entry, looked up): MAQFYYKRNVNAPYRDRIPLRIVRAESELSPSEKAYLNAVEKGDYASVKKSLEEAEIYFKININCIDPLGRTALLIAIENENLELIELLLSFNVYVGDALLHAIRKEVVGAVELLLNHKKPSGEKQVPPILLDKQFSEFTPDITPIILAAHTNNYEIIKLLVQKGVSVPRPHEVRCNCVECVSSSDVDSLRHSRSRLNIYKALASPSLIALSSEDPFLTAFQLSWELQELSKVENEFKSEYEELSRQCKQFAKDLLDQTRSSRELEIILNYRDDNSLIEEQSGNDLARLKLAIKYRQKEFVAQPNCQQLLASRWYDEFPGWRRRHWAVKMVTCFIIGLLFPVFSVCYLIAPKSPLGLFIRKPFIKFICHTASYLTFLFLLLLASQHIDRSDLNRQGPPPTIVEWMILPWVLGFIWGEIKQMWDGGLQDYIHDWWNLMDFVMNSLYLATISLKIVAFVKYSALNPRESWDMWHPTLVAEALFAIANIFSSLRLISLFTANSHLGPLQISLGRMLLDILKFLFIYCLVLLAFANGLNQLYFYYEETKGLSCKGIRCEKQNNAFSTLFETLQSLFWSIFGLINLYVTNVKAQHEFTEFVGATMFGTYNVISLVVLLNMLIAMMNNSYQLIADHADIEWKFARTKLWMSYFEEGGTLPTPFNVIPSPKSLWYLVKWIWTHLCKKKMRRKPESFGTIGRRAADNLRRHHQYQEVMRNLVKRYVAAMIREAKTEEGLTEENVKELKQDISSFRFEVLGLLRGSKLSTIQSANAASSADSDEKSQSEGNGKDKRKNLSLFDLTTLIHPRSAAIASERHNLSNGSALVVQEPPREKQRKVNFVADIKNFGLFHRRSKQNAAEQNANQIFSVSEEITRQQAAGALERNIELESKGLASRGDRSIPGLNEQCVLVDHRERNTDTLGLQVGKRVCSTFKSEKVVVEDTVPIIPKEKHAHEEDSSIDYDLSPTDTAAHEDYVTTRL
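Material: TRPC4beta and mu-opioid receptor HEK293 stable cells | Incubation: 45 min room-temperature Fluo4 loading, 110 s read | Detection: Kinetic Fluo4 calcium fluorescence | Measure: Integrated baseline-normalised fluorescence ratio, converted to per-well B score | Benchmarks: Low control buffer alone, high control maximal DAMGO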
TRPC6 act = mouse TRPC6 channel activators, primary screen, cell-based, HEK293, membrane potential dye | hit rate 0.13% among 310,000 | B-score at 10 µM | HEK293-TRPC6 membrane potential dye fluorescence; stronger effect = higher value | AID 2550, 2010;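 active = B-score of the integrated fluorescence ratio above library mean plus 3 SD, and starting fluorescence ratio within library mean plus 5 SD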;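 note: higher score means more depolarization so channel activation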
TRPC6 inhibitor = mouse TRPC6 channel inhibitors, primary screen, cell-based, HEK293, membrane potential dye; B-score at 10 µM; hit rate 1.1% among 310,000; ACh-evoked depolarization; stronger effect = lower value; Short transient receptor potential channel 6 (Mus musculus), Q61143;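 active = B-score under library mean minus 3 SD, initial fluorescence not abnormally high, positive integrated signal ratio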;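 note: B-score derived from integrated fluorescence ratio over the kinetic read; more negative B-score means stronger inhibition of depolarization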
TRPC4 inh = inhibitors of mouse TRPC4 channel, primary screen, Fluo4 calcium, HEK293 TRPC4beta/mu-opioid cells | Short transient receptor potential channel 4 (Mus musculus), Q9QUQ5 | DAMGO-evoked Fluo4 calcium flux; stronger effect = lower value | B-score at 10 µM | hit rate 0.39% among 300,000;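 active = B-score over 3 SD under the library average, no early fluorescence shift, positive overall ratio signal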
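Material: HEK293 cells with stable TRPC4beta plus mu-opioid receptor expression; probe or stimulus: DAMGO in two steps, submaximal then maximal; technique: Fluo4 calcium fluorescence by kinetic imaging, 5 s 1 Hz baseline; measure: integrated fluorescence ratio relative to baseline, converted to per-well B score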
TRPC4 potent = positive allosteric modulators of TRPC4, primary screen, cell-based, mouse TRPC4beta, HEK293 mu-opioid, Fluo-4 calcium | Short transient receptor potential channel 4 (Mus musculus), Q9QUQ5 | DAMGO EC20, Fluo-4 Ca2+ flux; stronger effect = higher value | B-score at 10 µM | hit rate 0.42% among 310,000;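 active = B-score of calcium response area above 5 SD of library B-scores, with initial fluorescence ratio within 5 SD of library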
Of the large screens only hits and unclear results are named; the others gave an inactive call.

O=C(Nc1nc(-c2cccs2)cs1)c1ccc(Cl)cc1	none
CCCn1c2ccccc2c2cnn(CC(=O)NC3CCCC(C)C3C)c(=O)c21 (stereo not given)	none
CC(C)(C)n1nnnc1C(c1ccc2ncccc2c1)N1CCC(O)CC1 (stereo not given)	none
O=c1ccc(-c2ccc(S(=O)(=O)NCC3CCN(Cc4cccc(F)c4)CC3)s2)n[nH]1	TRPC4 potent 10
CCCOc1ccc(Br)cc1/C=N/O	TRPC4 inh -6
CCOC(=O)C1(Cc2ccc(Cl)cc2)CCN(Cc2cn(CC)nc2C)CC1	TRPC4 agonist 68, TRPC4 inh -6
Cc1cccc(OCC(=O)Nc2c3c(nn2C(C)(C)C)CS(=O)(=O)C3)c1	none
Cc1ccc(-n2c(SCC(N)=O)nnc2-c2cccnc2)c(C)c1	none
CNC(=S)N1N=C(c2ccc(C)cc2)CC1c1cc(OC)ccc1OC (stereo not given)	TRPC4 potent 17
OCCNc1nc(NCc2ccccc2)c2ccccc2n1	TRPC4 inh -6
c1ccc2c3c([nH]c2c1)CCNC3	TRPC4 potent 24
Cc1ccc2[nH]c(C(=O)N3CCCCC3)cc2c1	none
Cc1cccc[n+]1CC(=O)Nc1ccc([N+](=O)[O-])cc1Cl	none
Cc1ccc(-c2cc(-c3n[nH]c(=S)n3C)c3ccccc3n2)cc1	TRPC4 potent 12
Cn1ccsc1=NC(=O)c1cccc(C#N)c1	none
CN(C)CCCSc1nc(-c2ccccc2)nc2c1CCC2	TRPC4 potent 16
COc1ccc(OC)c(S(=O)(=O)NCC(c2ccc3c(c2)OCO3)N2CCOCC2)c1 (stereo not given)	none
CCCCN(C)CCNC(=O)c1cc2cc3ccc(OC)cc3nc2o1	TRPC4 potent 12
CC(NC(=O)CCSCc1ccccc1F)c1ccccc1 (stereo not given)	none
CC(=O)N/C(=C\c1ccc(C)o1)C(=O)NCc1ccccc1	none
CN(C)c1ccc(CNCCC(Cc2ccccc2)c2ccco2)cc1 (stereo not given)	TRPC4 agonist 46
CC(C)OCCCNC(=O)C1CCC(CNS(=O)(=O)c2cccc3nsnc23)CC1 (stereo not given)	none
C1CCN(c2nc(N3CCCCC3)nc(N3CCNCC3)n2)CC1	TRPC4 potent 22
COc1ccc(CC(=O)Nc2ccccc2Oc2ccccc2)cc1	TRPC4 inh -6
OCCN1CCN(C2CCC(c3ccc(F)cc3)c3ccc(F)cc32)CC1 (stereo not given)	TRPC4 potent 13
CC(C)CN(C(=O)COc1ccc(Br)cc1C=O)C1CCS(=O)(=O)C1 (stereo not given)	none
COc1c(F)cc2[nH]c3c(c2c1F)CCNC3=O	none
O=c1c2cc(Cl)ccc2[nH]c(=S)n1Cc1cccs1	none
CN1CCN(c2ccc(NC(=O)c3ccc(-c4cccc([N+](=O)[O-])c4)o3)cc2)CC1	TRPC4 agonist 167
CCN1/C(=C/c2ccc3cccc(C)c3[n+]2CC)Sc2ccccc21	TRPC4 agonist 335, TRPC4 inh -6, TRPC4 potent 15
Cc1cc(OCCCCCNCCO)cc(C)c1Cl	none
COc1cc(C2NC(=S)NC(C)=C2C(=O)Nc2cc(C)cc(C)c2)ccc1O (stereo not given)	TRPC4 potent 10
CC(=O)c1ccc(OCC(O)CN2CCN(Cc3ccccc3)CC2)cc1 (stereo not given)	none
CC(Sc1nnc(C2CC2)n1N)C(=O)NC1CCCCC1C (stereo not given)	none
